The record followed here is ChEMBL document CHEMBL1121559, “Fluorinated analogues of 1-(2-chloroethyl)-3-cyclohexyl-1-nitrosourea: an attempt to control metabolism” (1980).

Several values for one entry are separate records, joined by “and”; a condition that tells them apart may be missing. Identical values can stand only once.

In assay [1] the test system is Mus musculus. Nature of the assay: Median day of death was measured in mice intracerebrally implanted leukemia L1210 at 15 mg/kg administered intraperitoneally on day 1. It counts as functional. Conditions: route intraperitoneal. The method in brief:
(§1)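 Mice implanted intracerebrally with an inoculum of 10⁵ L1210 leukemia cells. Compound given intraperitoneally on day 1 only. Read-outs were median day of death, % increase in life span calculated for animals dying, and 45-day survivors over total mice. Tests were run by an external cancer screening group.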

In assay [2] the test system is Mus musculus. Nature of the assay: Percent increase in life span was measured in mice intracerebrally implanted leukemia L1210 at 25 mg/kg administered intraperitoneally on day 1 only. It counts as functional. Conditions: L1210, ip, 24 h, route intraperitoneal. In a few lines:
as §1

The subject of assay [3] is Mus musculus. Nature of the assay: Median day of death was measured in mice intracerebrally implanted leukemia L1210 at 10 mg/kg administered intraperitoneally on day 1. It counts as functional. Particulars: route intraperitoneal. In a few lines:
as §1

Assay [4] relates to Mus musculus. Put plainly: Activity against TLX-5 lymphoma in mice Percent increase in survival time at 5 mg/kg,. It counts as functional.
Assay [5] has as its system Mus musculus. Nature of the assay: Activity against TLX-5 lymphoma in mice Percent increase in survival time at 80 mg/kg,. It counts as functional.
In assay [6] the test system is Mus musculus. Nature of the assay: Median day of death was measured in mice intracerebrally implanted leukemia L1210 at 35 mg/kg administered intraperitoneally on day 1. It counts as functional. Particulars: route intraperitoneal. In a few lines:
as §1

Assay [7] relates to Mus musculus. Nature of the assay: Percent increase in life span was measured in mice intracerebrally implanted leukemia L1210 at 140-30 mg/kg administered intraperitoneally on day 1 only; Toxic. It counts as functional, organism-based. In a few lines:
as §1

Assay [8] concerns Mus musculus. Nature of the assay: Percent increase in life span was measured in mice intracerebrally implanted leukemia L1210 at 10 mg/kg administered intraperitoneally on day 1 only. It counts as functional. Particulars: L1210, ip, 24 h, route intraperitoneal. The method in brief:
as §1

The subject of assay [9] is Mus musculus. Put plainly: Activity against TLX-5 lymphoma in mice Percent increase in survival time at 10 mg/kg,. It counts as functional.
The subject of assay [10] is Mus musculus. Put plainly: Percent increase in life span was measured in mice intracerebrally implanted leukemia L1210 at 35 mg/kg administered intraperitoneally on day 1 only. It counts as functional. Conditions: L1210, ip, 24 h, route intraperitoneal. The method in brief: as §1
Assay [11] concerns Mus musculus. Put plainly: Activity against TLX-5 lymphoma in mice Percent increase in survival time at 100 mg/kg,. It counts as functional.
Assay [12] deals with Mus musculus. Nature of the assay: Percent increase in life span was measured in mice intracerebrally implanted leukemia L1210 at 15 mg/kg administered intraperitoneally on day 1 only. It counts as functional. Particulars: L1210, ip, 24 h, route intraperitoneal. In a few lines:
as §1

For assay [13], the system named is Mus musculus. Nature of the assay: Activity against TLX-5 lymphoma in mice Percent increase in survival time at 20 mg/kg,. It counts as functional.
Assay [14] concerns Mus musculus. Put plainly: Percent increase in life span was measured in mice intracerebrally implanted leukemia L1210 at 30 mg/kg administered intraperitoneally on day 1 only. It counts as functional. Conditions: L1210, ip, 24 h, route intraperitoneal. The method in brief: as §1
Assay [15] deals with Mus musculus. Nature of the assay: Activity against TLX-5 lymphoma in mice Percent increase in survival time at 40 mg/kg,. It counts as functional.
Assay [16] concerns Mus musculus. Nature of the assay: Median day of death was measured in mice intracerebrally implanted leukemia L1210 at 25 mg/kg administered intraperitoneally on day 1. It counts as functional. Conditions: route intraperitoneal. In a few lines: as §1
Assay [17] concerns Mus musculus. Nature of the assay: Median day of death was measured in mice intracerebrally implanted leukemia L1210 at 30 mg/kg administered intraperitoneally on day 1. Particulars: route intraperitoneal. It counts as functional. In a few lines: as §1
Assay [18] concerns Mus musculus. Put plainly: (§2) Percent increase in life span was measured in mice intracerebrally implanted leukemia L1210 at 80 mg/kg administered intraperitoneally on day 1 only. It counts as functional. Conditions: L1210, ip, 24 h, route intraperitoneal. In a few lines:
as §1

Assay [19] relates to Mus musculus. Nature of the assay: survivors / total number of mice intracerebrally implanted leukemia L1210 at 40 mg/kg administered intraperitoneally on day 1 only. 4-5 day; 10/10. It counts as functional. Conditions: route intraperitoneal. The method in brief: as §1
In assay [20] the test system is Mus musculus. Put plainly: survivors / total number of mice intracerebrally implanted leukemia L1210 at 50 mg/kg administered intraperitoneally on day 1 only. 4-5 day; 8/10. It counts as functional. Particulars: route intraperitoneal. In a few lines:
as §1

For assay [21], the system named is Mus musculus. Nature of the assay: survivors / total number of mice intracerebrally implanted leukemia L1210 at 60 mg/kg administered intraperitoneally on day 1 only. 4-5 day; 8/10. It counts as functional. Particulars: route intraperitoneal. In a few lines:
as §1

The subject of assay [22] is Mus musculus. Nature of the assay: survivors / total number of mice intracerebrally implanted leukemia L1210 at 30 mg/kg administered intraperitoneally on day 1 only. 4-5 day; 8/10. It counts as functional. Particulars: route intraperitoneal. In a few lines: as §1
The test system of assay [23] is Mus musculus. Nature of the assay: survivors / total number of mice intracerebrally implanted leukemia L1210 at 40 mg/kg administered intraperitoneally on day 1 only. 4-5 day; 8/9. It counts as functional. Conditions: route intraperitoneal. In a few lines:
as §1

Assay [24] deals with Mus musculus. Nature of the assay: Percent increase in life span was measured in mice intracerebrally implanted leukemia L1210 at 50 mg/kg administered intraperitoneally on day 1 only. It counts as functional. Particulars: L1210, ip, 24 h, route intraperitoneal. The method in brief:
as §1

In assay [25] the test system is Mus musculus. Nature of the assay: survivors / total number of mice intracerebrally implanted leukemia L1210 at 80 mg/kg administered intraperitoneally on day 1 only. 4-5 day; 3/8. It counts as functional. Particulars: route intraperitoneal. In a few lines: as §1
Assay [26] relates to Mus musculus. Put plainly: Median day of death was measured in mice intracerebrally implanted leukemia L1210 at 40 mg/kg administered intraperitoneally on day 1. It counts as functional. Conditions: route intraperitoneal. In a few lines: as §1
Assay [27] concerns Mus musculus. Nature of the assay: Median day of death was measured in mice intracerebrally implanted leukemia L1210 at 80 mg/kg administered intraperitoneally on day 1. It counts as functional. Conditions: route intraperitoneal. The method in brief: as §1
Assay [28] concerns Mus musculus. Put plainly: Median day of death was measured in mice intracerebrally implanted leukemia L1210 at 60 mg/kg administered intraperitoneally on day 1. It counts as functional. Particulars: route intraperitoneal. In a few lines:
as §1

For assay [29], the system named is Mus musculus. Nature of the assay: Percent increase in life span was measured in mice intracerebrally implanted leukemia L1210 at 40 mg/kg administered intraperitoneally on day 1 only. It counts as functional. Conditions: L1210, ip, 24 h, route intraperitoneal. The method in brief: as §1
Assay [30] deals with Mus musculus. Put plainly: survivors / total number of mice intracerebrally implanted leukemia L1210 at 30 mg/kg administered intraperitoneally on day 1 only. 4-5 day; 1/9. It counts as functional. Particulars: route intraperitoneal. In a few lines:
as §1

Assay [31] concerns Mus musculus. Put plainly: Percent increase in life span was measured in mice intracerebrally implanted leukemia L1210 at 60 mg/kg administered intraperitoneally on day 1 only. It counts as functional. Particulars: route intraperitoneal. The method in brief:
as §1

The test system of assay [32] is Mus musculus. The description is as §2. Conditions: L1210, ip, 24 h, route intraperitoneal. It counts as functional. The method in brief: as §1
The source holds these as a separate data set.

Assay [33] has as its system Mus musculus. Put plainly: survivors / total number of mice intracerebrally implanted leukemia L1210 at 60 mg/kg administered intraperitoneally on day 1 only. 4-5 day; 9/10. It counts as functional. Conditions: route intraperitoneal. In a few lines: as §1
For assay [34], the system named is Mus musculus. Nature of the assay: survivors / total number of mice intracerebrally implanted leukemia L1210 at 50 mg/kg administered intraperitoneally on day 1 only. 4-5 day; 8/9. It counts as functional. Particulars: route intraperitoneal. In a few lines: as §1

As to `O=NN(CCCl)C(=O)NC1C(F)(F)C(F)(F)C(F)(F)C(F)(F)C1(F)F`, the “Median day of death” value is given as 8 in the assay on Mus musculus [1]; 8 in the assay with Mus musculus [3]; 7 with Mus musculus [6]; 8 with Mus musculus [16]; 8 in the assay on Mus musculus [17]. Moreover, the ILS at 25 mg/kg in the assay with Mus musculus [2] was found to be 0%. Further, the Increase in the assay on Mus musculus [4] is listed as 4.2%; in the assay on Mus musculus [5], -38.3%; in the assay with Mus musculus [9], 6.3%; in the assay on Mus musculus [11], -57.5%; with Mus musculus [13], -2.2%; with Mus musculus [15], 11.6%. For the same compound, in the assay with Mus musculus [7], the ILS result is “Toxic”. In the assay with Mus musculus [8], the ILS at 10 mg/kg turned out to be 0%. In the assay with Mus musculus [10], the ILS at 35 mg/kg was -13%. Moreover, in the assay on Mus musculus [12], the ILS at 15 mg/kg came to 0%. The ILS at 30 mg/kg with Mus musculus [14] was found to be 0%.
As to `O=NN(CCCl)C(=O)NC1CCCCC1` [LOMUSTINE], the ILS at 80 mg/kg with Mus musculus [18] was 135%; in the assay with Mus musculus [32] it was 42%. The No. of survivors in the assay with Mus musculus [19] is given as 10; with Mus musculus [20], 8; in the assay on Mus musculus [21], 8; in the assay with Mus musculus [22] it was 8; in the assay on Mus musculus [23], 8; in the assay with Mus musculus [25], 3. The No. of survivors is recorded as 1 in the assay on Mus musculus [30], 9 in the assay on Mus musculus [33] and 8 in the assay on Mus musculus [34]. For the same compound, the Increase in the assay with Mus musculus [4] is on record as 21.2%; in the assay with Mus musculus [5], -25.6%; in the assay with Mus musculus [9], 53.1%; in the assay with Mus musculus [11], -36.2%; in the assay with Mus musculus [13] it was 95.9%; with Mus musculus [15], 189.3%. The ILS at 50 mg/kg in the assay on Mus musculus [24] stood at 350%. In addition, the “Median day of death” value in the assay on Mus musculus [26] was 25; with Mus musculus [27] it was 16.5 and 10; with Mus musculus [28], 26.5 and 20; in the assay with Mus musculus [17] (30 mg/kg), 37.5 and 15. The ILS at 40 mg/kg in the assay on Mus musculus [29] amounted to 257%. Besides, the ILS with Mus musculus [31] was 278% and 185%.
